Measurements published in article PMC6880868 (Cancer cell, 2019).

Assays:
STAT3 [1] = biological target: T1, STAT3 (Homo sapiens, UniProt P40763); experiment: Fluorescence polarization; assay type: binding
Procedure, shortened: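 Competitive fluorescence polarisation assay. Recombinant STAT3 (25 nM) was premixed 5 min with 2.5 nM 5-FAM-labelled STAT3 SH2-domain ligand. The mix was added to serially diluted test compound and read after 1 hr at room temperature. Buffer: 50 mM NaCl, 10 mM HEPES pH 7.5, 1 mM EDTA, 0.01% Triton X-100, 2 mM DTT. IC50 came from nonlinear regression and was converted to Ki.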

[2] = test system: transcriptional activity of STAT3; experiment: STAT3-luciferase reporter assay; assay type: cell-based, human; conditions: Homo sapiens, MOLM16, 24 h, read-out: IC50, transcriptional activity of STAT3
STAT3 [3] = biological target: T1, STAT3; experiment: Bio-Layer Interferometry binding, STAT3
Procedure, shortened: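 Recombinant human STAT3 was biotinylated and binding measured by Bio-Layer Interferometry for Kd. Selectivity was taken from Kd values against other STATs.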

STAT1 = STAT1 (Homo sapiens, UniProt P42224); experiment: Bio-Layer Interferometry binding, STAT1
Chain of STAT1 (P42224 132-713): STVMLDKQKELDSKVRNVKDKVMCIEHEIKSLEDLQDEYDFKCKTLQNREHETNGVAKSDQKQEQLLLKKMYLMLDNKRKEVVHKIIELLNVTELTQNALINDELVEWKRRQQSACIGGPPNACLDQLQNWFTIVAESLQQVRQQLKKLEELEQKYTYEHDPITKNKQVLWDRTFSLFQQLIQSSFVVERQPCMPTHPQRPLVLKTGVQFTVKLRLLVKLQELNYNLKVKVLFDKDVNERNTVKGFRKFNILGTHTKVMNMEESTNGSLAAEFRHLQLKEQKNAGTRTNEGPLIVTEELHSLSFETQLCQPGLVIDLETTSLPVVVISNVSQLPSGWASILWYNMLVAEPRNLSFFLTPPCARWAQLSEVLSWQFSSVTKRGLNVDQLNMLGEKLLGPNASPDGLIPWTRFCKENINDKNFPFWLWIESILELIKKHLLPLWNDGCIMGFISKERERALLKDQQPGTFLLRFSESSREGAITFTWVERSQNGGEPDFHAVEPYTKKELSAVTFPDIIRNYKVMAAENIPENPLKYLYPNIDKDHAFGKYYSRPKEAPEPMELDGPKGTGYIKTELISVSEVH
Procedure, shortened: (§1)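 Purified recombinant human STAT proteins were biotinylated, then direct binding of the test compound was measured by Bio-Layer Interferometry to give Kd.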

STAT4 = STAT4 (Homo sapiens, UniProt Q14765); experiment: Bio-Layer Interferometry binding, STAT4
Chain of STAT4 (Q14765 133-705): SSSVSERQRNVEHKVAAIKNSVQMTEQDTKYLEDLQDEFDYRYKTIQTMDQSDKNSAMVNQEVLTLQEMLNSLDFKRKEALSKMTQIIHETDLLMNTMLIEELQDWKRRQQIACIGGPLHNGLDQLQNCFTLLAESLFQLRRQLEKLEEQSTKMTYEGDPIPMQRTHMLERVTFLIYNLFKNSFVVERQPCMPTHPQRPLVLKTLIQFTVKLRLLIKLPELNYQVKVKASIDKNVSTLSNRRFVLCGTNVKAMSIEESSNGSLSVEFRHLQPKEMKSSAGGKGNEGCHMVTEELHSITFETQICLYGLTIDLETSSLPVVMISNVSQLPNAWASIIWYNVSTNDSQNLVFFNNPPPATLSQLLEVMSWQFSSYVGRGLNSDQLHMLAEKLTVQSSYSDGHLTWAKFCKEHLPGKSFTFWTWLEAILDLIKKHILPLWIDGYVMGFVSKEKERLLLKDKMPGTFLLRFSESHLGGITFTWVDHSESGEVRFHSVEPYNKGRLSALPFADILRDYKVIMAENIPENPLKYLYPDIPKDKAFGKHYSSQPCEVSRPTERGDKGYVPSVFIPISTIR
Procedure, shortened: as §1

STAT2 = STAT2 (Homo sapiens, UniProt P52630); experiment: Bio-Layer Interferometry binding, STAT2
Chain of STAT2 (P52630 138-702): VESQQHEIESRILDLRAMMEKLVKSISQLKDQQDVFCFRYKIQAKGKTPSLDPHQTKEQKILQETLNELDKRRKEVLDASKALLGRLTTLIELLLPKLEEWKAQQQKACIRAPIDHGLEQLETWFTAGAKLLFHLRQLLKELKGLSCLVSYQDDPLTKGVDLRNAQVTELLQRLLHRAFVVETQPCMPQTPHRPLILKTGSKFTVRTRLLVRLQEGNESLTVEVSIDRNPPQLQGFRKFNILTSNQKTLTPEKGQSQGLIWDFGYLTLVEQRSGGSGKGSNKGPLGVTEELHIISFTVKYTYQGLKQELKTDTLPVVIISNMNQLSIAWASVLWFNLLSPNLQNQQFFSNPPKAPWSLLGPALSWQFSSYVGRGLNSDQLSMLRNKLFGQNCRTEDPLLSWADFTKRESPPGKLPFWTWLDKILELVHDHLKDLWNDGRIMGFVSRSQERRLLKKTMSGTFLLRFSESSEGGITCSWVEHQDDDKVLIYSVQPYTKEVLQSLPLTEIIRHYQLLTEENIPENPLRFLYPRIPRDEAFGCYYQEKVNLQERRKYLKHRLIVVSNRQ
Procedure, shortened: as §1

[4] = test system: ~5500 proteins quantified in each cell line; experiment: Multiplexed quantitative proteomics in cell lines; assay type: cell-based, human; conditions: 10 μM, 2.5 hr, three cell lines, p≤0.05
Procedure, shortened: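 Cells were exposed to test compound, then analysed by multiplexed quantitative proteomics. Significance was assessed by Student's t-test.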

[5] = biological target: monomeric and dimeric STAT3 protein (Homo sapiens, UniProt P40763); experiment: Native electrophoresis and immunoblotting of STAT3 monomer/dimer; assay type: cell-based; conditions: MOLM-16, 1 μM, within 5 hr
Chain of monomeric and dimeric STAT3 protein (P40763 whole entry): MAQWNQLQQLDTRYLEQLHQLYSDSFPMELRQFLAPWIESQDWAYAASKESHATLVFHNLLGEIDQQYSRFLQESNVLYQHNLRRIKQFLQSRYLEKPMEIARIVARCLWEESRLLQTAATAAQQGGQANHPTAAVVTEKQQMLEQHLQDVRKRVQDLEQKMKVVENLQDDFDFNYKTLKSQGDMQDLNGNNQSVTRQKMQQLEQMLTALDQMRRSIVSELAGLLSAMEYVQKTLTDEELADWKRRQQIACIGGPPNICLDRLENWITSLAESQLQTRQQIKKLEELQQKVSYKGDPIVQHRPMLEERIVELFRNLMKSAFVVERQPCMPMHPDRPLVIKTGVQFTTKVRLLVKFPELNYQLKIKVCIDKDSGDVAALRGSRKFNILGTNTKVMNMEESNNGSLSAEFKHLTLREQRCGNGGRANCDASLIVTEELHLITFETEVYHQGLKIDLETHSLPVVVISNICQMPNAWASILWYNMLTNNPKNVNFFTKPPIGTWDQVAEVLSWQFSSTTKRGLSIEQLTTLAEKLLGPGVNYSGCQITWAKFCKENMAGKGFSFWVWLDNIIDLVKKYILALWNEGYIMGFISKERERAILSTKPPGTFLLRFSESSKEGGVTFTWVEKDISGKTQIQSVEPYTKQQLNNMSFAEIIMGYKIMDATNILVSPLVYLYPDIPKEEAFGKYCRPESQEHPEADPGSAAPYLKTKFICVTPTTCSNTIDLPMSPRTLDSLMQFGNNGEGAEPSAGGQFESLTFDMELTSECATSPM

[6] = biological target: DNA binding activity of STAT3 (Homo sapiens, UniProt P40763); experiment: STAT3 DNA binding activity assay on nuclear extracts; assay type: cell-based; conditions: 1 μM, 8 hr, MOLM-16 and SU-DHL-1
Chain of DNA binding activity of STAT3 (P40763 whole entry): as above
Procedure, shortened: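 Nuclear extraction: cells were swelled 15 min on ice in hypotonic HEPES pH 7.9/10 mM KCl buffer with DTT and phosphatase/protease inhibitors. NP-40 was added (0.5% final), and nuclei were extracted 15 min at 4°C in 0.4 M NaCl HEPES buffer, then cleared at 5,000 × g. ELISA: 5 μg extract was bound 1 hr at room temperature in TransAM STAT ELISA wells. Wells then received STAT antibody (1:1000, 1 hr), HRP secondary (1 hr) and colour development.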

[7] = test system: transcriptional activities of STAT1 or STAT5A/B; experiment: STAT1 and STAT5 dependent reporter cell lines; assay type: cell-based; conditions: STAT-dependent reporter cell lines
Procedure, shortened: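 Reporter cells (1000–2000) were seeded in duplicate plates, one for luciferase and one for CellTiter-Glo viability. Test compound was added 4–6 hr later, and cells were cultured 24 or 48 hr. Firefly and Renilla luciferase were read, and signals were normalised to cell number from the viability plate.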

[8] = test system: leukemia and lymphoma cell lines; experiment: 4-day CellTiter Glo cell viability assay, leukemia and lymphoma cell line panel; assay type: cell-based, human
SU-DHL-1 = experiment: RNA-seq analysis, SU-DHL-1; assay type: cell-based, human; conditions: SU-DHL-1, 24 hr
[9] = test system: MOLM-16 and SU-DHL-1 cell lines; experiment: Cell cycle analysis by flow cytometry; assay type: cell-based, human; conditions: 1 μM, 48 hr
Procedure, shortened: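 After treatment, cells were washed twice in cold PBS and fixed overnight in 50% ethanol. They were stained 1 hr at 4°C with PI (50 μg/ml) plus DNase-free RNase A (0.2 μg/ml), then analysed by flow cytometry.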

[10] = test system: mitochondrial STAT3; complex I and II; experiment: Mitochondrial STAT3 and OXPHOS complex I/II enzyme activity; assay type: cell-based; conditions: 24 hours
[11] = Pharmacokinetics in tumor-bearing mice; assay type: in vivo, NOD/SCID female mice; conditions: single i.v. dose 25 mg/kg; 1, 3 and 6 hr
Procedure, shortened: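 In NOD/SCID female mice with subcutaneous MOLM-16 xenografts, mice were dosed i.v. Blood and tissues were collected at the indicated times, and drug levels were measured by a pharmacokinetics core.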

SU-DHL-1 xenograft = SU-DHL-1 xenograft efficacy; assay type: in vivo, mice
Procedure, shortened: (§2)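 NOD/SCID female mice were injected subcutaneously in 5 mg/ml Matrigel with MOLM-16 (3 × 10^6), SU-DHL-1 (1 × 10^7) or SUP-M2 (1 × 10^7) cells. At about 150 mm3, mice were size-matched and randomised. Test compound or vehicle (10% PEG400 + 90% PBS) was given on the indicated schedules. Tumours were measured 2–3 times weekly, with volume = length×width²/2. TGI was calculated from group medians.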

SUP-M2 tumor = experiment: SUP-M2 xenograft efficacy; assay type: in vivo, mice
Procedure, shortened: as §2

[12] = Toxicity in immune competent mice; assay type: in vivo, CD-1 female mice
Procedure, shortened: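 Female CD-1 mice were given test compound i.v. at 50 or 100 mg/kg, or vehicle (10% PEG400 + 90% PBS), three times weekly for three weeks. Body weight was recorded 2–3 times per week. At the end, blood and major organs were taken for haematology, serum chemistry, organ coefficients and histology.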

STAT3 target genes [13] = experiment: qRT-PCR of STAT3 target genes in MOLM-16 cells; assay type: cell-based, human; conditions: MOLM-16, 1 μM, 8 hr
[14] = test system: IKZF1, IKZF3, CK1α, GSPT1; experiment: Immunoblotting of CRBN neo-substrates; assay type: cell-based, human; conditions: 24 hr; SD-36 0.5 μM, lenalidomide 1 μM
STAT3 target genes [15] = experiment: qRT-PCR of STAT3 target genes in MOLM-16 tumors; assay type: in vivo, SCID mice; conditions: single dose 25 mg/kg i.v.
Procedure, shortened: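 SCID mice with MOLM-16 tumours received vehicle or test compound i.v. Total RNA was isolated from tumour lysates and STAT3 target genes were quantified by qRT-PCR.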

[16] = i.v. 50 and 100 mg/kg, three times a week for three weeks

T1 sequence (P40763 127-688): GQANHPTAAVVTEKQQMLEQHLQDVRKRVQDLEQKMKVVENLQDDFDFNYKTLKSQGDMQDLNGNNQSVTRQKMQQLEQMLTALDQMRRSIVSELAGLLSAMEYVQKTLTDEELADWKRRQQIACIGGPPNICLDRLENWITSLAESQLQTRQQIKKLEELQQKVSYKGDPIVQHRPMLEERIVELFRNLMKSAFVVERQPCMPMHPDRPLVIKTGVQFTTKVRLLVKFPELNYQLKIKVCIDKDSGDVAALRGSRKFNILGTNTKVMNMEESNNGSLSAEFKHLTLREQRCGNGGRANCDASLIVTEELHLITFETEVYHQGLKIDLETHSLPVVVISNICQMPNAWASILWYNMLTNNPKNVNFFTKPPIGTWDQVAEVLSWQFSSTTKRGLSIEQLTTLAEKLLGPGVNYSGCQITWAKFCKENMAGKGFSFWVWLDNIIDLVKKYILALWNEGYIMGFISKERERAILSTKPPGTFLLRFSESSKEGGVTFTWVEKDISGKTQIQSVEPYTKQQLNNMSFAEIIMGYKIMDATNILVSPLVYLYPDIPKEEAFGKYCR

SMILES: NC(=O)CC[C@H](NC(=O)[C@@H]1CC[C@@H]2CCN(C(=O)CCCCCC#Cc3cccc4c3CN(C3CCC(=O)NC3=O)C4=O)C[C@H](NC(=O)c3cc4cc(C(F)(F)P(=O)(O)O)ccc4[nH]3)C(=O)N21)C(=O)NC(c1ccccc1)c1ccccc1 (stereo partly drawn) [SD-36, ((2-(((5S,8S,10aR)-8-(((S)-5-amino-1-(benzhydrylamino)-1,5-dioxopentan-2-yl)carbamoyl)-3-(8-(2-(2,6-dioxopiperidin-3-yl)-1-oxoisoindolin-4-yl)oct-7-ynoyl)-6-oxodecahydropyrrolo[1,2-a][1,5]diazocin-5-yl)carbamoyl)-1H-indol-5-yl)difluoromethyl)phosphonic acid]
- Ki (STAT3 [1]): 11 nM
- IC50 [2]: 10 nM
- Kd (STAT3 [3]): ~50 nM
- binding selectivity for STAT3 over STAT1 and STAT4 (STAT3 [3]; BLI Kd): approximately 20 fold
- Kd (STAT1): 1000 to 2000 nM
- Kd (STAT4): 1000 to 2000 nM
- Kd (STAT2): ~5 µM
- proteome-wide selectivity [4]: STAT3 was the only protein whose level was significantly decreased by ≥2-fold
- monomeric and dimeric STAT3 protein [5]: completely depletes
- DNA binding activity of STAT3 [6]: abolishes
- transcriptional activities of STAT1 or STAT5A/B [7]: minimal effect
- AML cell lines with strong growth-inhibitory activity ([8]; 9 AML cell lines): 1 of 9
- lymphoma cell lines with potent activity ([8]; 9 lymphoma cell lines): 5 of 9
- genes down-regulated by ≥2-fold (p≤0.05) (SU-DHL-1): 701 genes
- genes up-regulated by ≥2-fold (p≤0.05) (SU-DHL-1): 726 genes
- cell cycle effect [9]: profound G1 arrest
- effect on complex I and II activity [10]: did not have a substantial effect
- mitochondrial STAT3 [10]: effectively depleted
- drug exposure in plasma, tumor tissues and several organs [11]: good drug exposure
- tumor growth inhibited compared to the vehicle control (SU-DHL-1 xenograft; 50 mg/kg weekly): 50%
- tumor response (SU-DHL-1 xenograft; 100 mg/kg on day 1, 3 and 5 per week): complete tumor regression
- tumor response (SU-DHL-1 xenograft; 100 mg/kg weekly): rapid and complete tumor regression
- tumors completely regressed (SU-DHL-1 xenograft; 100 mg/kg weekly, after 2 doses, by day 12): 7 out of 7
- mice with no tumor returning (SU-DHL-1 xenograft; 100 mg/kg weekly, day 122, >100 days after the last dosing): 6 out of 7
- tumor growth (SU-DHL-1 xenograft; 25 and 50 mg/kg on day 1, 3 and 5 per week): effectively inhibited tumor growth
- tumor volume reduced (SU-DHL-1 xenograft; single dose 100 mg/kg, day 6): 80%
- tumor growth (SUP-M2 tumor; 50 mg/kg three times per week): completely inhibited tumor growth
- tumor response (SUP-M2 tumor; 100 mg/kg three times per week, tumor free until day 30): Complete tumor regression
- tumors with complete tumor regression (SUP-M2 tumor; 100 mg/kg twice a week for 3 weeks, day 29): 5 out of 7
- numbers of neutrophils and platelets ([12]; 100 mg/kg, three times a week for three weeks): slightly increased
- creatinine, blood urea nitrogen, calcium, albumin and total blood protein ([12]; data not shown): no significant effect
- counts of red or white blood cells, lymphocytes, monocytes or eosinophils [12, 16]: no significant changes
- systemic toxicity by body weight, organ coefficient and hematology [12, 16]: no obvious systemic toxicity
- histology of mouse tissues ([12]; mouse, in vivo): no significant effects
- body weight ([12]; reversible one week after withdrawal): moderate body weight gain
- expression of a set of STAT3 target genes (STAT3 target genes [13]): significantly down-regulated
- levels of IKZF1, IKZF3 and CK1α [14]: very modest effect
- protein levels of GSPT1 [14]: not affected
- expression of a set of STAT3 target genes in tumors (STAT3 target genes [15]): significantly down-regulated
